# Assay results gathered from unrelated publications.
# Lines come from different studies, so protocols differ.
# HTR2B: 5-hydroxytryptamine receptor 2B (HTR2B, Homo sapiens, UniProt P41595)
# RNMT: mRNA cap guanine-N(7) methyltransferase (RNMT, Homo sapiens, UniProt O43148)
# DHFR: Dihydrofolate reductase (DHFR, Homo sapiens, UniProt P00374)
SMILES,target,read-out,action,method,measurement,value
N#C[C@@]12C[C@@H]1[C@@H](n1cnc3c(N[C@@H](C4CCC4)C4CC4)nc(I)nc31)[C@H](O)[C@@H]2O,"5-hydroxytryptamine receptor 2C (HTR2C, Homo sapiens, UniProt P28335)",calcium signal,antagonist,,Kb,3.39 nM
O=C(c1cc(C2CCNC2)[nH]n1)N1CCC(c2cccc(Cl)c2)C1 (stereo not shown),HTR2B,calcium signal,antagonist,,IC50,16500 nM
NC(=O)c1cccc(C#CCN(CC[C@H](N)C(=O)O)C[C@H]2O[C@@H](n3cnc4c(N)ncnc43)[C@H](O)[C@@H]2O)c1,RNMT,binding,,MST,Kd,35700 nM
O=C(O)C1=CC(=C(c2ccc(O)c(C(=O)O)c2)c2ccc(O)c(C(=O)O)c2)C=CC1=O,"Guanine nucleotide-binding protein G(i) subunit alpha-3 (GNAI3, Homo sapiens, UniProt P08754)",binding,,BLI,Kd,~1600 nM
CCc1oc2c([C@H](CO)N(CC)CC)cccc2c1C,"Lysophosphatidic acid receptor 1 (LPAR1, Homo sapiens, UniProt Q92633)",G protein activation,agonist,,EC50,1.2 nM
Cc1ccc(NC(=S)NN=Cc2ccc(N3CCCCC3)cc2)cc1,DHFR,enzyme activity,inhibitor,,IC50,28500 nM
Cc1ccc(F)c(O)c1CN1CCN(C2CCCC2O)CC1 (stereo not shown),HTR2B,calcium signal,antagonist,,IC50,134 nM
N#C[C@@]12C[C@@H]1[C@@H](n1cnc3c(NC4CCCC4)nc(I)nc31)[C@H](O)[C@@H]2O,HTR2B,ligand displacement,,radioligand,Ki,4.27 nM
COc1cccc(NC(=S)NN=Cc2ccc(N3CCCCC3)cc2)c1,DHFR,enzyme activity,inhibitor,,IC50,22400 nM
CC(=O)N(CC#Cc1cccc(C(N)=O)c1)C[C@H]1C[C@@H](n2ccc3c(Cl)ncnc32)[C@H](O)[C@@H]1O,RNMT,binding,,MST,Kd,> 300000 nM
